Our source for the Activity, viability and IC50 values is ChEMBL document CHEMBL1150675, “Chemical constituents of Calophyllum brasiliense. 2. Structure of three new coumarins and cancer chemopreventive activity of 4-substituted coumarins” (J Nat Prod, 2003).

In data set [1] the test system is Raji. The data set can be described thus: Inhibition of TPA-induced EBV-early antigen activation in human Raji cells assessed as early antigen activation at 32 nmol after 48 hrs relative to control. The format is cell-based. Details: scale not given: the % may be the effect or the level left. Particulars: human gammaherpesvirus 4. The essentials:
(§1)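 Raji cells at 10^6 cells/mL are harvested and induced in RPMI 1640/10% FCS with 4 mM n-butyric acid and 32 pmol TPA (20 ng/mL). Compound is added in DMSO at 32, 16, 3.2 or 0.32 nmol (mol ratio to TPA). After 48 h at 37 °C, EA-positive cells are counted blind (≥500 cells) as % versus TPA-only control ± SD. IC50 is the mol ratio to TPA giving 50% inhibition.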

In data set [2] the test system is Raji. The data set can be described thus: Inhibition of TPA-induced EBV-early antigen activation in human Raji cells assessed as early antigen activation at 16 nmol after 48 hrs relative to control. Format: cell-based. Further details: scale not given: the % may be the effect or the level left. Particulars: human gammaherpesvirus 4. The essentials: as §1
Data set [3] concerns Raji. As to the kind of experiment: Inhibition of TPA-induced EBV-early antigen activation in human Raji cells assessed as early antigen activation at 3.2 nmol after 48 hrs relative to control. Particulars: human gammaherpesvirus 4. The format is cell-based. Details: scale not given: the % may be the effect or the level left. Put shortly: as §1
Data set [4] can be described thus: Cytotoxicity against human Raji cells assessed as cell viability at 32 nmol after 48 hrs by trypan blue staining. Particulars: read-out: Activity. The format is cell-based. The essentials: (§2)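 Raji cells grown to 106 cells/mL, pelleted and resuspended in RPMI 1640 with 10% FCS plus 4 mM n-butyric acid and 32 pmol TPA (20 ng/mL in DMSO), with test compound in DMSO (32, 16, 3.2 or 0.32 nmol; 1000–10 mol ratio/TPA). Viability counted after 48 h at 37 °C by hemocytometer with Trypan Blue; at least 60% survival required.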

The nature of data set [5]: Inhibition of TPA-induced EBV-early antigen activation in human Raji cells assessed as early antigen activation after 48 hrs relative to control. The format is cell-based, human gammaherpesvirus 4. The essentials: as §1
Data set [6] concerns Raji. The data set can be described thus: Inhibition of TPA-induced EBV-early antigen activation in human Raji cells assessed as early antigen activation at 0.32 nmol after 48 hrs relative to control. The format is cell-based. Further details: scale not given: the % may be the effect or the level left. Particulars: human gammaherpesvirus 4. Put shortly: as §1
Data set [7] can be described thus: Cytotoxicity against human Raji cells assessed as cell viability at 16 nmol after 48 hrs by trypan blue staining. The format is cell-based. Particulars: read-out: Activity. Put shortly:
as §2

The nature of data set [8]: Cytotoxicity against human Raji cells assessed as cell viability at 0.32 nmol after 48 hrs by trypan blue staining. The format is cell-based. Particulars: read-out: Activity. The essentials: as §2
The nature of data set [9]: Cytotoxicity against human Raji cells assessed as cell viability at 3.2 nmol after 48 hrs by trypan blue staining. Format: cell-based. Particulars: read-out: Activity. Put shortly: as §2

As for `CCCc1cc(=O)oc2c(C(=O)C(C)CC)c(O)c(CC=C(C)C)c(O)c12` (stereo not given), the Activity in the data set with Raji [1] was 0%; in the data set on Raji [2] it was 13.7%; in the data set with Raji [3], 50.6%; in the data set on Raji [6] it was 84.2%. Moreover, the viability at 48 h, 32 nmol in data set [4] worked out at 60%. Also, the IC50 in data set [5] worked out at 170 molar ratio. For the same molecule, the viability at 48 h, 16 nmol in data set [7] is above 80%. Besides, the viability at 48 h, 0.32 nmol in [8] was above 80%. In addition, the viability at 48 h, 3.2 nmol in data set [9] is above 80%.

Turning to `C/C=C(\C)C(=O)c1c(OC)c2c(c3c(CCC)cc(=O)oc13)OC(C)(C)C=C2`, the Activity with Raji [1] was determined as 0%; in the data set with Raji [2], 19.5%; with Raji [3], 62.5%; in the data set with Raji [6], 90.8%. In addition, the viability at 48 h, 32 nmol in [4] came to 60%. Besides, the IC50 in [5] was 268 molar ratio. In addition, in data set [7], the viability at 48 h, 16 nmol was above 80%. For the same molecule, the viability at 48 h, 0.32 nmol in data set [8] is above 80%. Besides, the viability at 48 h, 3.2 nmol in data set [9] was above 80%.

Take `CC1=C(/C=C/C(C)=C/C=C/C(C)=C/C=C/C=C(C)/C=C/C=C(C)/C=C/C2=C(C)CCCC2(C)C)C(C)(C)CCC1` [BETA CAROTENE]: the Activity was found to be 9.1% with Raji [1] and 100% with Raji [6]. Further, in data set [5], the IC50 came out at 400 molar ratio.

For `CCCc1cc(=O)oc2c(C(=O)c3ccccc3)c(O)c3c(c12)OC(C)(C)C=C3` [BRASIMARIN A], the Activity in the data set on Raji [1] came to 0%; in the data set with Raji [2], 33.3%; in the data set on Raji [3], 72.1%; in the data set on Raji [6], 93.8%. Moreover, the viability at 48 h, 32 nmol in data set [4] was found to be 70%. Also, the IC50 in [5] is on record as 349 molar ratio. Besides, in data set [7], the viability at 48 h, 16 nmol was above 80%. Moreover, the viability at 48 h, 0.32 nmol in data set [8] was above 80%. Further, in data set [9], the viability at 48 h, 3.2 nmol is above 80%.

In the case of `CCC(C)C(=O)c1c(O)c2c(c3c(-c4ccccc4)cc(=O)oc13)OC(C(C)(C)O)C2` (stereo not given) [BRASIMARIN B], the Activity in the data set on Raji [1] amounted to 0%; with Raji [2] it was 32.6%; with Raji [3], 71.6%; in the data set on Raji [6], 92.5%. In addition, the viability at 48 h, 32 nmol in [4] is 70%. Further, the IC50 in data set [5] worked out at 342 molar ratio. In addition, in [7], the viability at 48 h, 16 nmol was above 80%. Further, the viability at 48 h, 0.32 nmol in data set [8] is above 80%. For the same molecule, the viability at 48 h, 3.2 nmol in data set [9] is above 80%.

`CC(C)=CCc1c2c(c3oc(=O)cc(-c4ccccc4)c3c1O)C(=O)[C@H](C)[C@@H](C)O2` [BRASIMARIN C]: the Activity in the data set on Raji [1] stood at 0%; in the data set on Raji [2] it was 33.3%; in the data set with Raji [3], 70.2%; in the data set on Raji [6] it was 93.8%. In addition, the viability at 48 h, 32 nmol in [4] stood at 70%. In data set [5], the IC50 was determined as 348 molar ratio. In addition, the viability at 48 h, 16 nmol in [7] is above 80%. In addition, the viability at 48 h, 0.32 nmol in data set [8] was above 80%. Also, the viability at 48 h, 3.2 nmol in [9] is above 80%.

In the case of `CCCc1cc(=O)oc2c3c(c4c(c12)OC(C)(C)C=C4)O[C@H](C)[C@@H](C)[C@@H]3O` [CALANOLIDE A], the Activity in the data set on Raji [1] was found to be 0%; in the data set with Raji [2], 27.7%; in the data set with Raji [3] it was 66.6%; in the data set with Raji [6], 92.5%. Besides, in data set [4], the viability at 48 h, 32 nmol is 60%. The IC50 in [5] is recorded as 290 molar ratio. In [7], the viability at 48 h, 16 nmol is above 80%. Also, the viability at 48 h, 0.32 nmol in data set [8] is above 80%. In addition, the viability at 48 h, 3.2 nmol in [9] is above 80%.

Regarding `CCCc1cc(=O)oc2c3c(c4c(c12)OC(C)(C)C=C4)O[C@H](C)[C@H](C)[C@@H]3O` [CALANOLIDE C], the Activity in the data set with Raji [1] turned out to be 0%; in the data set with Raji [2], 35.1%; in the data set with Raji [3], 74%; in the data set on Raji [6], 94.3%. In addition, in data set [4], the viability at 48 h, 32 nmol came out at 70%. Also, the IC50 in data set [5] was determined as 351 molar ratio. In addition, the viability at 48 h, 16 nmol in data set [7] was above 80%. In addition, the viability at 48 h, 0.32 nmol in data set [8] was above 80%. The viability at 48 h, 3.2 nmol in data set [9] is above 80%.

On to `CC1(C)C=Cc2c(O)c(C(=O)c3ccccc3)c3oc(=O)cc(-c4ccccc4)c3c2O1` [CALANONE], for which the Activity with Raji [1] is 0%; in the data set with Raji [2] it was 32.3%; with Raji [3] it was 73.1%; in the data set on Raji [6], 93.3%. In addition, the viability at 48 h, 32 nmol in data set [4] was determined as 70%. Moreover, the IC50 in [5] is listed as 347 molar ratio. The viability at 48 h, 16 nmol in data set [7] is above 80%. Besides, in [8], the viability at 48 h, 0.32 nmol is above 80%. In data set [9], the viability at 48 h, 3.2 nmol was above 80%.
